Source: PubChem (several laboratories)
This is a sample that favours compounds with a hit; in the whole collection about 2.7% have one here.
TNF necrop inh: inhibitors of TNF-alpha triggered necroptosis, primary screen, cell-based, Jurkat FADD-/-, single concentration. Jurkat FADD-/- TNF necroptosis rescue, ATP luminescence, 24 h; 0 = TNF only, 100 = no-TNF cells. activation (protection from cell death), % at 10 µM. actives 0.068% (n = 220,000);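 active = activation, meaning protection from cell death, of at least 50% relative to plate controls; inactive = activation below 50%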;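 note: necroptosis triggered by 40 ng/mL TNF-alpha added together with compound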
PfM18AAP inh-1: PfM18AAP inhibitors, malaria aminopeptidase, primary screen, biochemical, QFRET, recombinant enzyme. actives 1.2% (n = 290,000). H-Glu-NHMec fluorogenic cleavage. AID 1822, 2009. M18 aspartyl aminopeptidase (Plasmodium falciparum 3D7). inhibition, % at 7.35 µM;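 active = inhibition above the campaign mean inhibition over all tested compounds plus 3 SD, cut at about 28% in these data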;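 note: 0% = plate median of test compound wells and 100% = 2 mM ZnCl2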
p97 inhibitor: inhibitors of human p97 ATPase, primary screen, biochemical | Transitional endoplasmic reticulum ATPase (Homo sapiens), P55072 | recombinant p97 ATPase, Kinase-Glo ATP luminescence, 3 h | inhibition, % at 8 µM | actives 0.42% (n = 220,000) | AID 1481, 2009; in the data active = inhibition above about 15%;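 note: 0% = DMSO vehicle and 100% = wells lacking enzyme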
L929 necroptosis: inhibitors of zVAD-triggered necroptosis, primary screen, L929 cells; actives 0.38% (n = 220,000); L929 zVAD necroptosis rescue, ATP luminescence, 24 h; with zVAD 60 µM; viability rescue, % at 10 µM;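 active = activation, scaled between plate controls, above about 75%, limit read from the data; inactive = activation under that limit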;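 note: 0% = zVAD with DMSO and 100% = DMSO alone without zVAD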
Wee1 degr inh: Wee1 degradation inhibitors, primary screen, cell-based, HeLa, Wee1K328M-luciferase, luminescence. AID 1321, 2008. actives 1.2% (n = 220,000). reporter increase, % at 5 µM. HeLa Luc-Wee1K328M stability; 100% = proteasome inhibitor MG132 effect. Wee1-like protein kinase (Homo sapiens), P30291;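 active = activation above the mean of all tested compounds plus 3 SD, set per screening run, cut at about 8.8% in these data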;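 note: cells exposed to compound for 20 h before luminescence read; 0% = DMSO alone and 100% = MG132 at 30 µM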
RBBP9 inh: human RBBP9 inhibitors, primary screen, biochemical, fluorescence polarization, FP-Rh probe, HTS; Serine hydrolase RBBP9 (Homo sapiens), O75884; inhibition, % at 7.94 µM; AID 1515, 2009; actives 0.2% (n = 220,000); recombinant RBBP9;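 active = inhibition above the campaign mean of all tested compounds plus 3 SD, cut at about 14% in these data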;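 note: plate controls were DMSO wells with RBBP9 for no effect and wells lacking RBBP9 protein for full effect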
Target sequence (O75884 whole entry, looked up): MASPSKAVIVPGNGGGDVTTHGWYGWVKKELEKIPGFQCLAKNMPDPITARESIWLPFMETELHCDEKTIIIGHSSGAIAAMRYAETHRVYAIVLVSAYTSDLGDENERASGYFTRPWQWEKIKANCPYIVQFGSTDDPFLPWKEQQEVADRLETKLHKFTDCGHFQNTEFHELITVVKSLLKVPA
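Test system: recombinant human RBBP9; Timing: 30 min then 45 min, 25 °C; Detection: fluorescence polarization; Control set: RBBP9 with DMSO as uninhibited control, no-protein wells as full inhibition; Compound dosing: one concentration, 7.94 µM nominal, 0.794% DMSO; Probe or stimulus: FP-Rh activity-based probe, 375 nM before mixing.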
PfM18AAP inh-2: PfM18AAP inhibitors, malaria aminopeptidase, confirmation, biochemical, QFRET, recombinant enzyme, triplicate; shares compounds with PfM18AAP inh-1; H-Glu-NHMec fluorogenic cleavage; actives 28% (n = 2,400); inhibition, % at 7.35 µM; AID 2170, 2009;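 active = mean inhibition over replicate wells above the hit cutoff set for the earlier primary screen, cut at about 29% in these data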;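 note: 0% = median of test compound wells and 100% = 2 mM ZnCl2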
CTSL1 counter: cathepsin L1 inhibitors, retest, confirmation, counter-screen for PFM18AAP inhibitor project, biochemical, QFRET, triplicate | shares compounds with PfM18AAP inh-1 | purified cathepsin L1, Z-Leu-Arg-MCA fluorescence | inhibition, % at 5.96 µM | 2,400 tested, under 10 active | AID 2178, 2009;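 active = average inhibition across replicates above the hit cutoff set in the earlier primary screen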;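 note: 0% = median of test compound wells and 100% = Z-Phe-Ala-diazomethylketone 1 µM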
Target sequence (P07711 whole entry, looked up): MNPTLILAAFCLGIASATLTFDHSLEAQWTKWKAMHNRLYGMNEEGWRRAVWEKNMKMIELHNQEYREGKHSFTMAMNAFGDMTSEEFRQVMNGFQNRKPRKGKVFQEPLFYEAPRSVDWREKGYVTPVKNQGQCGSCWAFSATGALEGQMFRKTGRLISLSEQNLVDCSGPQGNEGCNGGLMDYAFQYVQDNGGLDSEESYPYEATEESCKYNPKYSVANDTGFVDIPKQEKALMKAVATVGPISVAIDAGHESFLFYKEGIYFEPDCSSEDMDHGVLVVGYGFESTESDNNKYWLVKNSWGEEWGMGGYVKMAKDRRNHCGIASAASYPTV
The depositor's hits bear a star; x = no result given.

SMILES	TNF necrop inh	PfM18AAP inh-1	p97 inhibitor	L929 necroptosis	Wee1 degr inh	RBBP9 inh	PfM18AAP inh-2	CTSL1 counter
C=C(C)c1cccc(C(C)(C)NC(=O)NNC(=O)c2ccccc2O)c1	x	40*	x	x	x	x	-10	0
C=CCc1c(C)[nH]c2c(OC)cccc2c1=S	0	39*	-5	1	0	-13	13	1
Cc1cc(/C=N/Nc2ccc([N+](=O)[O-])cn2)c(C)n1-c1ccc(C(=O)O)cc1	2	50*	10	69	3	4	-24	-2
Cn1c(=O)n(Cc2ccccc2Cl)c2ccccc21	-2	-2	2	0	4	-4	x	x
Cc1cccc(CN2CCC(C(=O)Nc3ccc(-n4nc(C)cc4C)cc3)CC2)n1	x	-7	x	x	x	x	x	x
CCOC(=O)NC1(NC(C)C)Oc2ccccc2O1	-6	80*	0	1	-1	10	-2	-5
COc1cccc(/C=N/Nc2nn3cnnc3c3ccccc23)c1	-13	40*	-12	-1	-3	-7	-46	5
N#CC(C#N)=C1C=CC=CN1/C(=C\c1ccco1)C(=O)c1ccccc1	7	-56	7	0	7	2	x	x
Cc1cc(C)c(NC(=S)N(C)C)c(C)c1	5	-7	6	1	0	-2	x	x
CC1CCc2nc(NC(=O)Cc3cccs3)sc2C1 (centres undefined)	8	7	0	0	2	1	x	x
CN1c2ccsc2C(O)=C(C(=S)Nc2ccccc2)S1(=O)=O	0	6	5	0	-2	5	x	x
CN=c1scc(-c2ccc([N+](=O)[O-])cc2)n1/N=C/c1ccco1	-1	8	4	2	-2	0	x	x
COc1ccc(S(=O)(=O)N2CCOC2CNC(=O)C(=O)NCc2ccc3c(c2)OCO3)cc1 (centres undefined)	x	6	x	x	x	x	x	x
CCOC(=O)/C(=N/Nc1ccccc1)c1csc(Nc2ccccc2)n1	4	13	2	2	0	1	x	x
Cc1ccc2c(c1)N(CC(=O)NCc1cccnc1)C(=O)CO2	2	81*	5	0	2	-9	-57	1
CC(C)Oc1ccc(-c2nn(-c3ccccc3)cc2/C=c2\sc3ncnn3c2=O)cc1	-1	58*	0	0	10*	-1	-17	3
NC(=O)c1ccc(-n2nnnc2SCC(=O)c2ccc(O)c(O)c2)cc1	0	51*	11	2	-4	-9	29*	-1
CCN1CCN(C(=S)c2ccc(OC)cc2)CC1	1	45*	0	0	-2	-4	13	1
COc1cc([N+](=O)[O-])ccc1NC(=O)CCCOc1ccccc1	-2	-1	2	1	3	5	x	x
COc1cc(OC)c(-c2c3cc(O)c(=O)cc-3oc3cc(O)c(O)cc23)cc1OC	-3	44*	4	2	0	-169	26	-1
Cc1nc2c(C)cccn2c1C(=O)N/N=C/c1ccccc1[N+](=O)[O-]	-1	40*	4	0	1	-7	-41	-3
CC(C)CN(CC(C)C)C(=O)CCCC(=O)N(CC(C)C)CC(C)C	-2	3	-5	-1	7	-9	x	x
CCS(=O)(=O)C1=NN2C(=N)/C(=C\c3ccc(SCc4ccco4)o3)C(=O)N=C2S1	0	21	10	1	-1	-14	x	x
NS(=O)(=O)c1ccc(-c2ccc(C=O)o2)cc1	-1	0	7	2	-3	-2	x	x
COC(=O)[C@@]1(Cc2ccc(F)cc2)[C@H]2c3cc(C(=O)N4CCCC4)n(CCc4ccc(O)c(O)c4)c3C[C@H]2CN1C(=O)c1ccccc1	-10	75*	6	3	2	-5	49*	4
SMILES	TNF necrop inh	PfM18AAP inh-1	p97 inhibitor	L929 necroptosis	Wee1 degr inh	RBBP9 inh	PfM18AAP inh-2	CTSL1 counter
Cc1nc2ccccc2n1C1CCN(C(=O)Nc2ccccc2)CC1	0	1	-1	0	-2	-6	x	x
COCCSc1nnc(NC(=O)CCS(=O)(=O)c2ccccc2)s1	x	-3	x	x	x	x	x	x
Cc1ccc(S(=O)(=O)N2CCOCC2)cc1C(=O)NC1CCSc2ccccc21 (centres undefined)	x	0	x	x	x	x	x	x
CCOc1ccc(/C=N/Nc2ccc(Cl)nn2)c(O)c1	x	36*	x	x	x	x	-30	-1
Cc1cccc2sc(NNC(=O)C3=COCCO3)nc12	-1	43*	5	1	5	6	18	2
CCN1CCN(C(=O)/C=C/c2ccccc2[N+](=O)[O-])CC1	0	-1	-7	-2	-2	-1	x	x
CC(C)(C)c1cc(C(=O)N/N=C/c2ccc(-c3ccccc3[N+](=O)[O-])o2)n[nH]1	x	48*	x	x	x	x	-19	3
O=C(/C=C/c1ccccc1)C1=C(O)C(=O)N(CCO)C1c1cccc([N+](=O)[O-])c1 (centres undefined)	5	-3	2	1	-1	-3	x	x
COc1ccc(CC(=O)NCC2CCCN(Cc3cccc(SC)c3)C2)cc1 (centres undefined)	x	-3	x	x	x	x	x	x
Cn1c(C(=O)O)cnc1Sc1ncc(C(F)(F)F)cc1Cl	0	2	7	4	0	-2	x	x
CC1=NN(c2ccccc2)C(=O)/C1=C\c1ccc(Br)s1	-3	25	6	0	8	0	x	x
Cc1cc(N2C(=O)C(O)=C(C(=O)c3cccs3)C2c2cccc(O)c2)no1 (centres undefined)	-1	25	2	1	-1	2	x	x
CCSc1ncc(/C=N/Nc2ccccc2)n1C	-3	-6	0	0	0	-8	x	x
CC(C)CN(C(=O)COC(=O)CNC(=O)c1ccccc1F)C1CCS(=O)(=O)C1 (centres undefined)	1	0	4	2	-3	-10	x	x
COCC(=O)N(Cc1cc2cccc(C)c2[nH]c1=O)c1ccccc1	x	5	x	x	x	x	x	x
O=C(NNc1nc2cc3c(cc2s1)OCO3)c1ccc(F)cc1	-1	42*	12	0	3	-7	6	-2
O=C(NCC1CCCO1)C(=O)N/N=C/c1c(F)cccc1Cl (centres undefined)	x	2	x	x	x	x	x	x
CCOC(=O)c1c(-c2ccc(OC)cc2)csc1/N=C/C1=C(O)CCCC1=O	1	37*	12	0	1	-11	-30	4
CC(C)Sc1nc2c(c(=O)[nH]c(=O)n2C)n1Cc1ccc(Cl)cc1	-4	4	1	2	1	-1	x	x
O=C1/C(=C\c2ccccn2)SC(=S)N1c1ccc(S(=O)(=O)Nc2nccs2)cc1	0	36*	5	3	1	0	-21	1
